Laboratory results: ChEMBL document CHEMBL1148054, “Chemical and bioactive constituents from Zanthoxylum simulans” (J Nat Prod, 1994)

Columns and labels:
HL-60 [1] = experiment: Induction of cell differentiation in human HL60 cells assessed as alpha naphthyl esterase activity at 7.7 uM after 4 days; type: functional
In short: (§1)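 HL-60 cells in RPMI 1640 with 5% heat-inactivated calf serum at 37° under 5% CO2. Log-phase cells diluted to 1.2×10^5 cells/ml and preincubated 18 h, then samples added in DMSO (final 0.1%, DMSO controls). Cells scored after 4 days.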

HL-60 [2] = experiment: Induction of terminal cell differentiation in human HL60 cells assessed as inhibition of [3H]thymidine incorporation at 61.5 uM after 4 days; type: functional; set-up: scale not given: the % may be the effect or the level left
In short: (§2)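 HL-60 cells were kept in RPMI 1640 with 5% heat-inactivated calf serum and penicillin/streptomycin at 37° under 5% CO2. Log-phase cells were diluted to 1.2×10^5 cells/ml and preincubated 18 h. Samples were added in DMSO (final 0.1%; vehicle controls matched) for 4 days. Aliquots then got 0.5 μCi/ml [3H]thymidine for 16 h more, were harvested and scintillation-counted. % incorporation per 10^6 cells = sample DPM / DMSO-control DPM.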

SK-MEL = experiment: Cytotoxicity against human SK-MEL cells; type: functional; settings: read-out: ED50 (the source's name)
In short: (§3)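 Cultured human cancer lines and murine P-388 cells. Complete dose-response data from at least five concentrations of test substance, each tested in duplicate.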

HL-60 [3] = experiment: Induction of terminal cell differentiation in human HL60 cells assessed as cell viability at 3.8 uM by trypan blue exclusion method; type: functional; settings: read-out: Activity
In short: (§4)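 HL-60 cells preincubated 18 h at 1.2×10^5 cells/ml, then exposed 4 days to samples in DMSO (final 0.1%). Viability by trypan blue exclusion: viable/(viable+dead)×100. Cell counts also taken after 4 days.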

[4] = Antiplatelet activity against rabbit platelet assessed as inhibition of collagen-induced platelet aggregation at 100 ug/ml; type: functional; settings: Oryctolagus cuniculus
HL-60 [5] = experiment: Induction of cell differentiation in human HL60 cells assessed as alpha naphthyl esterase activity at 15.4 uM after 4 days; type: functional; in short: as §1
HL-60 [6] = experiment: Induction of cell differentiation in human HL60 cells assessed as alpha naphthyl esterase activity at 61.5 uM after 4 days; type: functional; in short: as §1
HL-60 [7] = experiment: Induction of terminal cell differentiation in human HL60 cells assessed as inhibition of [3H]thymidine incorporation at 30.7 uM after 4 days; type: functional; set-up: scale not given: the % may be the effect or the level left; in short: as §2
HL-60 [8] = experiment: Induction of terminal cell differentiation in human HL60 cells assessed as inhibition of [3H]thymidine incorporation at 7.7 uM after 4 days; type: functional; set-up: scale not given: the % may be the effect or the level left; in short: as §2
HL-60 [9] = experiment: Induction of terminal cell differentiation in human HL60 cells at 7.7 uM after 4 days by NBT reduction assay; type: functional
In short: (§5)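 Log-phase HL-60 cells (RPMI 1640, 5% heat-inactivated calf serum, 37°, 5% CO2) were diluted to 1.2×10^5 cells/ml, preincubated 18 h, then treated 4 days with samples in DMSO (final 0.1%; DMSO controls). 10^6 cells were mixed 1:1 with fresh PBS holding 2 mg/ml NBT and 5 μg/ml TPA, 1 h at 37°. Formazan-positive cells were counted microscopically as % NBT-positive.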

HL-60 [10] = experiment: Induction of terminal cell differentiation in human HL60 cells assessed as inhibition of [3H]thymidine incorporation at 15.4 uM after 4 days; type: functional; set-up: scale not given: the % may be the effect or the level left; in short: as §2
HL-60 [11] = experiment: Induction of terminal cell differentiation in human HL60 cells assessed as naphthol AS-D chloroacetate esterase activity at 3.8 uM after 4 days; type: functional
In short: (§6)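 HL-60 cells were grown in RPMI 1640 with 5% heat-inactivated calf serum at 37°, 5% CO2. They were diluted to 1.2×10^5 cells/ml, preincubated 18 h, then exposed 4 days to DMSO-dissolved samples (final DMSO 0.1%, matched vehicle controls). Specific esterase (naphthol AS-D chloroacetate) was scored cytochemically with a commercial kit as the percentage of differentiated cells.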

HL-60 [12] = experiment: Induction of cell differentiation in human HL60 cells assessed as alpha naphthyl esterase activity at 30.7 uM after 4 days; type: functional; in short: as §1
HL-60 [13] = experiment: Induction of terminal cell differentiation in human HL60 cells assessed as naphthol AS-D chloroacetate esterase activity at 15.4 uM after 4 days; type: functional; in short: as §6
[14] = Cytotoxicity against human multidrug-resistant KBV1 cells in presence of vinblastine; type: functional; settings: KB-V1, read-out: ED50 (the source's name); in short: as §3
HL-60 [15] = experiment: Induction of terminal cell differentiation in human HL60 cells at 15.4 uM after 4 days by NBT reduction assay; type: functional; in short: as §5
HL-60 [16] = experiment: Induction of terminal cell differentiation in human HL60 cells assessed as cell viability at 30.7 uM by trypan blue exclusion method; type: functional; settings: read-out: Activity; in short: as §4
HL-60 [17] = experiment: Induction of terminal cell differentiation in human HL60 cells assessed as cell viability at 61.5 uM by trypan blue exclusion method; type: functional; settings: read-out: Activity; in short: as §4
HL-60 [18] = experiment: Induction of terminal cell differentiation in human HL60 cells at 3.8 uM after 4 days by NBT reduction assay; type: functional; in short: as §5
[19] = Cytotoxicity against human U373 cells; type: functional, U-373MG ATCC; settings: U373 MG, read-out: ED50; in short: as §3
HL-60 [20] = experiment: Induction of terminal cell differentiation in human HL60 cells at 30.7 uM after 4 days by NBT reduction assay; type: functional; in short: as §5
HL-60 [21] = experiment: Induction of terminal cell differentiation in human HL60 cells assessed as naphthol AS-D chloroacetate esterase activity at 61.5 uM after 4 days; type: functional; in short: as §6
HL-60 [22] = experiment: Induction of terminal cell differentiation in human HL60 cells assessed as naphthol AS-D chloroacetate esterase activity at 7.7 uM after 4 days; type: functional; in short: as §6
HT-1080 = experiment: Cytotoxicity against human HT1080 cells; type: functional; settings: read-out: ED50 (the source's name); in short: as §3
HL-60 [23] = experiment: Induction of terminal cell differentiation in human HL60 cells assessed as cell viability at 15.4 uM by trypan blue exclusion method; type: functional; settings: read-out: Activity; in short: as §4
LNCaP = experiment: Cytotoxicity against human LNCAP cells; type: functional; settings: read-out: ED50; in short: as §3
ZR-75-1 = experiment: Cytotoxicity against human ZR-75-1 cells; type: functional; settings: ZR-75-1, read-out: ED50; in short: as §3
A-431 = experiment: Cytotoxicity against human A431 cells; type: functional; settings: read-out: ED50 (the source's name); in short: as §3
HL-60 [24] = experiment: Induction of terminal cell differentiation in human HL60 cells at 61.5 uM after 4 days by NBT reduction assay; type: functional; in short: as §5
[25] = Cytotoxicity against human multidrug-resistant KBV1 cells in absence of vinblastine; type: functional; settings: KB-V1, read-out: ED50 (the source's name); in short: as §3
HL-60 [26] = experiment: Induction of cell differentiation in human HL60 cells assessed as alpha naphthyl esterase activity at 3.8 uM after 4 days; type: functional; in short: as §1
HL-60 [27] = experiment: Induction of terminal cell differentiation in human HL60 cells assessed as naphthol AS-D chloroacetate esterase activity at 30.7 uM after 4 days; type: functional; in short: as §6
Col2 = experiment: Cytotoxicity against human Col2 cells; type: functional; settings: read-out: ED50 (the source's name); in short: as §3
[28] = Cytotoxicity against human BC1 cells; type: functional; settings: read-out: ED50 (the source's name); in short: as §3
P388 = experiment: Cytotoxicity against mouse P388 cells; type: functional; settings: read-out: ED50 (the source's name); in short: as §3
HL-60 [29] = experiment: Induction of terminal cell differentiation in human HL60 cells assessed as inhibition of [3H]thymidine incorporation at 3.8 uM after 4 days; type: functional; set-up: scale not given: the % may be the effect or the level left; in short: as §2
HL-60 [30] = experiment: Induction of terminal cell differentiation in human HL60 cells assessed as cell viability at 7.7 uM by trypan blue exclusion method; type: functional; settings: read-out: Activity; in short: as §4
Lu1 = experiment: Cytotoxicity against human Lu1 cells; type: functional; settings: read-out: ED50 (the source's name); in short: as §3
[31] = Antiplatelet activity against rabbit platelet assessed as inhibition of arachidonic acid-induced platelet aggregation at 100 ug/ml; type: functional; settings: Oryctolagus cuniculus
KB = experiment: Cytotoxicity against human KB cells; type: functional; settings: read-out: ED50 (the source's name); in short: as §3
[32] = Antiplatelet activity against rabbit platelet assessed as inhibition of platelet activating factor-induced platelet aggregation at 100 ug/ml; type: functional; settings: Oryctolagus cuniculus

CC(C)C(=O)CCC1(C)C=Cc2c(c3ccccc3n(C)c2=O)O1 (stereo unspecified)
Activity (HL-60 [1]): 5% | Activity (HL-60 [2]): 31.6% | EC50 (SK-MEL): 36.6 µM | viability at 3.8 µM (HL-60 [3]): 97% | inhibition at 100 µg/mL [4]: 83.9% | Activity (HL-60 [5]): 5.5% | Activity (HL-60 [6]): 48.9% | Activity (HL-60 [7]): 0% | Activity (HL-60 [8]): 0% | Activity (HL-60 [9]): 4.5% | Activity (HL-60 [10]): 0% | Activity (HL-60 [11]): 5.5% | Activity (HL-60 [12]): 12.22% | Activity (HL-60 [13]): 8% | EC50 [14]: 4 µM | Activity (HL-60 [15]): 8% | viability at 30.7 µM (HL-60 [16]): 96% | viability at 61.5 µM (HL-60 [17]): 85% | Activity (HL-60 [18]): 5.5% | EC50 [19]: > 60 µM | Activity (HL-60 [20]): 9.9% | Activity (HL-60 [21]): 5% | Activity (HL-60 [22]): 6.5% | EC50 (HT-1080): > 60 µM | viability at 15.4 µM (HL-60 [23]): 98% | EC50 (LNCaP): > 60 µM | EC50 (ZR-75-1): 11.1 µM | EC50 (A-431): > 60 µM | Activity (HL-60 [24]): 53.1% | EC50 [25]: 24.3 µM | Activity (HL-60 [26]): 5% | Activity (HL-60 [27]): 9.4% | EC50 (Col2): > 60 µM | EC50 [28]: > 60 µM | EC50 (P388): 9.8 µM | Activity (HL-60 [29]): 0% | viability at 7.7 µM (HL-60 [30]): 98% | EC50 (Lu1): > 60 µM | inhibition at 100 µg/mL [31]: 100% | EC50 (KB): 46.4 µM | inhibition at 100 µg/mL [32]: 100%
